Measured values taken from article PMC2773291 (Journal of medicinal chemistry, 2009).
Peptide text beside a SMILES is read from it. * marks the point of attachment. Pyropheophorbide(a) = C=Cc1c(C)c2cc3nc(c4c5[nH]c(cc6nc(cc1[nH]2)C(C)=C6CC)c(C)c5C(=O)C4)[C@@H](CCC(=O)*)[C@@H]3C; X1 = CCN(CC)c1ccc2nc3ccc(N=Nc4ccc(N(C)CCCC(=O)*)cc4)cc3[n+](-c3ccccc3)c2c1

Legend:
[1] = Quenching efficiency measurements; assay type: physicochemical; settings: FAP-PP quenched by free BHQ3 in DMSO; slope of linear Stern-Volmer plot
Procedure, shortened: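 Unquenched peptide-photosensitizer (1 μM in DMSO) was mixed with varying concentrations of free BHQ3 quencher. Fluorescence was corrected using absorbance at the excitation and emission wavelengths. Data were fitted to F0/F = 1 + KSV[Q], and KSV was taken from the slope of the Stern-Volmer plot.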

HEK-Vector cells = assay: In vitro photocytotoxicity; assay type: cell-based, human; settings: for photocytotoxicity toward HEK-Vector cells in the presence of light: FAP-PPB 8 μM, FAP-PP 4 μM, 2D-FAP-PPB 8 μM, 2 J cm^−2, MTT
tumor site = assay: Tumor accumulation after intravenous tail-vein injection; assay type: in vivo
mFAP = target: T1, mFAP (Mus musculus, UniProt P97321); assay: mFAP activity assay; assay type: biochemical, murine; settings: 37°C
T1 sequence (P97321 26-761 limits assumed): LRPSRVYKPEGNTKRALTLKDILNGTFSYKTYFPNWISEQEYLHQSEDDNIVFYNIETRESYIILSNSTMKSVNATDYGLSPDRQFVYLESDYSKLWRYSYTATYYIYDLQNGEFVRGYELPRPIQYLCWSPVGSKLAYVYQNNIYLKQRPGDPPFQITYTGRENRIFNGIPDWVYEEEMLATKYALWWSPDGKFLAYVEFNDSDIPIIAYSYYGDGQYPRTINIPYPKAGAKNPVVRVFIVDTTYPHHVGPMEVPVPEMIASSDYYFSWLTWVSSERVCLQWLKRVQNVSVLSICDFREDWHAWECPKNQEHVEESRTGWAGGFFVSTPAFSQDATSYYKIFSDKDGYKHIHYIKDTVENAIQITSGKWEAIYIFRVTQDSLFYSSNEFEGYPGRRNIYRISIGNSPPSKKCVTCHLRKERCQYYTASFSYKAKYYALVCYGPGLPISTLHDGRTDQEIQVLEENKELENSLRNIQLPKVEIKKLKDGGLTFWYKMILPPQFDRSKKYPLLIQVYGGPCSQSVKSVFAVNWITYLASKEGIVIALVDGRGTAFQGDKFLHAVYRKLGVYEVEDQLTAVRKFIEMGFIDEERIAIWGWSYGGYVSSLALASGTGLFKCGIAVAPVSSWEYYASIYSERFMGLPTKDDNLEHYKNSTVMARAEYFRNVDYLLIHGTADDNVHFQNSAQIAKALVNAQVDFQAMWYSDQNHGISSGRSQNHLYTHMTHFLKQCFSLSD
Procedure, shortened: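 Probe at 0.1, 0.3, 0.5, 0.7, 1, 2 and 6 μM (predissolved in 2.5 μL DMSO plus 0.5 μL Tween 80, then 1 mL 0.12 M NaCl/0.12 M TRIS, pH 7.37) was incubated with murine FAP (2 μg) at 37°C. Fluorescence was read continuously (ex 650, em 675 nm). After 1 h, 10 μg enzyme was added and reading continued 2 h. Triplicates were run. Vmax, Km, kcat and kcat/Km came from nonlinear Michaelis-Menten fits of initial rates (10% substrate depleted).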

[2] = test system: HEK-mFAP and HEK-Vector cells; assay: Flow cytometric studies, HEK-mFAP versus HEK-Vector cells; assay type: cell-based, human; settings: 6.25 μM
Procedure, shortened: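 Transfected HEK293 lines (murine FAP or empty vector) seeded at about 7 × 10^5 cells/well for 2 days, then kept overnight in FBS-free DMEM. Probe diluted in this conditioned medium to 6.25 μM and applied 1, 2, 4, 6 or 24 h at 37°C. Cells were centrifuge-washed three times, fixed in 2% paraformaldehyde for 10 min, and read by flow cytometry (ex 633 nm, em 660–690 nm; 10000 cells). Three independent experiments.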

HEK-mFAP cells = assay: In vitro photocytotoxicity; assay type: cell-based, human; settings: for photocytotoxicity toward HEK-mFAP cells in the presence of light: FAP-PPB 8 μM, FAP-PP 4 μM, 2D-FAP-PPB 8 μM, 2 J cm^−2, MTT
HEK-Vector tumor = assay: Mouse xenograft in vivo imaging and ex vivo validation, HEK-Vector tumor; parameters: species or system nude mice
Procedure, shortened: (§1)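 Athymic female nude mice carried 1 × 10^7 FAP-transfected HEK293 cells on the left flank and 1 × 10^7 vector cells on the right, or FAP cells on both flanks. After 3 weeks (tumors 5–10 mm) mice received 4 days of low-fluorescence diet and ketamine/acepromazine anaesthesia. Probe (25 nmol in 30 μL aqueous, 2 μL DMSO, 0.5 μL Tween 80) was injected intratumorally at several sites. Imaging before and at intervals to 24 h used ex 650 nm, em ≥700 nm, 200 ms exposure; signal normalised to exposure time and ROI area.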

HEK-mFAP cells (FAP+) [3] = assay: HPLC-MS of culture media after incubation with HEK-mFAP cells; assay type: cell-based, human; settings: for cleavage in culture media of HEK-mFAP cells (HPLC-MS): media after incubation for the confocal study, 25 μM, 6 h
Procedure, shortened: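 Probe-containing FAP-expressing HEK293 culture media were collected after incubation and analysed by HPLC-MS for cleaved probe. One set came from flow cytometry (6.25 μM in FBS-free DMEM, up to 24 h, 37°C). The other came from confocal work (25 μM, 6 h, 37°C).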

[4] = test system: HT29 tumor (FAP on stromal fibroblasts); assay: HT29 mouse xenograft in vivo imaging and frozen-section microscopy; parameters: species or system nude mouse
HEK-mFAP cells (FAP+) [5] = assay: Confocal microscopic studies, HEK-mFAP cells; assay type: cell-based, human; settings: 25 μM, 6 h, 37°C, FBS-free medium
Procedure, shortened: (§2)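 HEK293 stably expressing full-length wild-type murine FAP, grown in DMEM with 10% FBS, 2 mM L-glutamine and G418 200 μg mL−1. Cells seeded at 1.5 × 10^4/well for 2 days, then kept overnight in FBS-free DMEM. Probe was diluted in this conditioned medium to 25 μM and applied 6 h at 37°C, 5% CO2. Cells were fixed in 3% formaldehyde (20 min, dark), DAPI-mounted, and imaged confocally (405 and 633 nm lasers).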

[6] = target: dipeptidyl peptidase IV (DPPIV) (Homo sapiens, UniProt P27487); assay: Stability of FAP-PPB toward DPPIV; settings: FAP-PPB 1 nmol in 1 mL 20mM TRIS pH 7.5, PPB:DPPIV = 228:1, 37 °C
murine FAP (mFAP) = target: T2, murine FAP (mFAP) (Mus musculus, UniProt P97321); assay: Activation of FAP-PPB by murine FAP in buffer; assay type: biochemical
T2 sequence (P97321 26-761 limits assumed): T1 sequence (P97321 26-761 limits assumed)
Procedure, shortened: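 In-house expressed, purified murine FAP (2 μg) incubated with probe (1 nmol, predissolved in 2.5 μL DMSO plus 0.5 μL Tween 80, then 1 mL 0.12 M NaCl/0.12 M TRIS, pH 7.37); probe:enzyme about 50:1. Fluorescence followed in real time at 37°C (ex 650 nm, em 675 nm). Cleavage also tracked by HPLC-MS every 30 min until complete.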

HEK-Vector cells (FAP−) = assay: Confocal microscopic studies, HEK-Vector cells; assay type: cell-based, human; settings: 25 μM, 6 h, 37°C, FBS-free medium
Procedure, shortened: as §2, with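 “carrying empty vector,” for “expressing full-length wild-type murine FAP,”, “hygromycin B” for “G418”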

HEK-mFAP tumor = assay: Mouse xenograft in vivo imaging and ex vivo validation, HEK-mFAP tumor; parameters: species or system nude mice
Procedure, shortened: as §1

[7] = 10 micron frozen sections, 24 h post-injection
[8] = tumor homogenized, DMSO extract, 24 h post-injection of 25 nmol intra-tumor

dipeptidyl peptidase IV (DPPIV), sequence (P27487 29-766 limits assumed, species assumed): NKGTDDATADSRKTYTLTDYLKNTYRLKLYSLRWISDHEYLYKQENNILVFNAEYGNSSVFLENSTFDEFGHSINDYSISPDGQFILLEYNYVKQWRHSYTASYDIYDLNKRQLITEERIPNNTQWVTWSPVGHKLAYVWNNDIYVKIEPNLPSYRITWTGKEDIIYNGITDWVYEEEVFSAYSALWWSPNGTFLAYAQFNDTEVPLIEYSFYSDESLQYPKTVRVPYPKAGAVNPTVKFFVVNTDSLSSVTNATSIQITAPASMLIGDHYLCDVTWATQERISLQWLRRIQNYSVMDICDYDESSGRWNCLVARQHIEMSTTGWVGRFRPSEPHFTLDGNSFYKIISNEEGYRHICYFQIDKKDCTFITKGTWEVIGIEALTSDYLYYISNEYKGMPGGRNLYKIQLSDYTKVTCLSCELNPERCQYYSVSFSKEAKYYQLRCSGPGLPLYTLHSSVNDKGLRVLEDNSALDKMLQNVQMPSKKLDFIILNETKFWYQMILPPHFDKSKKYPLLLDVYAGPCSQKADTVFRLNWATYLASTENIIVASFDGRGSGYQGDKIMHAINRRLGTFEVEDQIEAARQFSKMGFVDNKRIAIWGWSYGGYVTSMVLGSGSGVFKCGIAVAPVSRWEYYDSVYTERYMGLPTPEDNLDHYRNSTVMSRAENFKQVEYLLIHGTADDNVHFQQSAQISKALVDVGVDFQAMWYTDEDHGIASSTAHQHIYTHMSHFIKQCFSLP

Pyro-TSGPNQEQK [FAP-PP]
Stern-Volmer quenching constant (KSV) [1]: 5.3 × 10^4 mol^−1dm^3
photocytotoxicity toward HEK-Vector cells in the presence of light (HEK-Vector cells): could kill both cell lines

C=Cc1c(C)c2cc3nc(c4c5[nH]c(cc6nc(cc1[nH]2)C(C)=C6CC)c(C)c5C(=O)C4)[C@@H](CCC(=O)N[C@H](C(=O)N[C@@H](CO)C(=O)NCC(=O)N1CCC[C@H]1C(=O)N[C@@H](CC(N)=O)C(=O)N[C@@H](CCC(N)=O)C(=O)N[C@@H](CCC(=O)O)C(=O)N[C@@H](CCC(N)=O)C(=O)N[C@@H](CCCCNC(=O)CCCN(C)c1ccc(N=Nc2ccc4nc5ccc(N(CC)CC)cc5[n+](-c5ccccc5)c4c2)cc1)C(N)=O)[C@@H](C)O)[C@@H]3C [FAP-PPB, Pyro-TSGPNQEQK(BHQ3)] ({Pyropheophorbide(a)}-TSGPNQEQK(X1)-NH2; C-terminus assumed)
accumulation at the tumor site (tumor site): no selective accumulation
specificity constant (kcat/Km) (mFAP): 29200 M⁻¹ s⁻¹
dark toxicity (distribution and shape of cells in flow cytometry) ([2]; 1 to 24 h, both cell lines, no light): does not have dark toxicity to both cell lines
fluorescence intensity in HEK-mFAP cells compared to HEK-Vector cells ([2]; flow cytometry, 1 h incubation): about 8 fold
cytotoxicity toward HEK-mFAP cells in the absence of light (HEK-mFAP cells; 8 μM, 24 h, MTT): non-cytotoxic in the absence of light
cell viability of HEK-mFAP cells with light (HEK-mFAP cells; 8 μM, 24 h incubation, 670 nm laser, 130 mW cm^−2, 2 J cm^−2, MTT): 55%
photocytotoxicity toward HEK-mFAP cells in the presence of light (HEK-mFAP cells): significant photocytotoxicity
Pyro fluorescence in HEK-Vector tumor frozen sections (confocal) (HEK-Vector tumor; [7]): very weak signal
fluorescence signal in HEK-Vector tumor relative to HEK-mFAP tumor (HEK-Vector tumor; 24 h post injection, fluorescence intensity per exposure time at tumor site): about half
cleavage in HEK-Vector tumor extract (HPLC-MS) (HEK-Vector tumor; [8]): no cleavage was observed
FAP-PPB cleaved in media after incubation with HEK-mFAP cells (HEK-mFAP cells (FAP+) [3]; 6.25 μM, 24 h incubation, HPLC-MS, data not shown): approximately 70%
cleavage in culture media of HEK-mFAP cells (HPLC-MS) (HEK-mFAP cells (FAP+) [3]): two peaks corresponding to fragments Pyro-TSGP and NQEQK-BHQ3 were identified
in vivo fluorescence in HT29 tumor ([4]; 25 nmol intra-tumor injection, left flank): strong fluorescence signal was observed immediately and it lasted for 24 h
Pyro fluorescence in HT29 tumor frozen section (confocal) ([4]; after in vivo imaging): bright Pyro’s fluorescence signals within both cancer cells and fibroblasts
intracellular fluorescence in HEK-mFAP cells (confocal) (HEK-mFAP cells (FAP+) [5]): bright intracellular fluorescence signal
HPLC analysis after incubation with DPPIV ([6]; 2 h, HPLC-MS): only a single peak corresponding to the intact FAP-PPB
fluorescence intensity change on incubation with DPPIV ([6]; over 2 h): No significant increase in fluorescence intensity
cytotoxicity toward HEK-Vector cells in the absence of light (HEK-Vector cells; 8 μM, 24 h, MTT): non-cytotoxic in the absence of light
photocytotoxicity toward HEK-Vector cells in the presence of light (HEK-Vector cells): not in the HEK-Vector cells
time to complete cleavage by mFAP (murine FAP (mFAP); HPLC-MS every 30 min, PPB:FAP about 50:1, TRIS buffer pH 7.37, 37°C): 4 h
fluorescence increase on complete cleavage by mFAP (murine FAP (mFAP); TRIS buffer pH 7.37, 37°C, complete fluorescence restoration): 200 fold
intracellular fluorescence in HEK-Vector cells (confocal) (HEK-Vector cells (FAP−)): minimal fluorescence signal
time to activation of FAP-PPB in tumor (HEK-mFAP tumor; 25 nmol intra-tumor injection, in vivo fluorescence imaging): ≤ 5 min
Pyro fluorescence in HEK-mFAP tumor frozen sections (confocal) (HEK-mFAP tumor; [7]): strong Pyro’s fluorescence signal

Pyro-TSGpnQEQK(BHQ3) [2D-FAP-PPB]
photocytotoxicity toward HEK-mFAP cells in the presence of light (HEK-mFAP cells): essentially non-cytotoxic
cleavage in culture media of HEK-mFAP cells (HPLC-MS) (HEK-mFAP cells (FAP+) [3]): no cleavage was observed
intracellular fluorescence in HEK-mFAP cells (confocal) (HEK-mFAP cells (FAP+) [5]): no significant fluorescence
photocytotoxicity toward HEK-Vector cells in the presence of light (HEK-Vector cells): essentially non-cytotoxic
intracellular fluorescence in HEK-Vector cells (confocal) (HEK-Vector cells (FAP−)): no significant fluorescence
cleavage in HEK-mFAP tumor extract (HPLC-MS) (HEK-mFAP tumor; [8]): little non-specific cleavages
